# Assay outcomes from PubChem.
# dFosB act-1 – mouse delta FosB homodimer activation. activation, % at 25 µM. P13346. 340,000 tested, 0.99% active. AID 493131. purified delta FosB, TAMRA-CDK5 oligo fluorescence polarization; percent of positive-control signal above neutral wells;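 active means mean activation above about 17%, with every replicate also reaching it, limit read from the data, passing the limit was not always enough; inconclusive means only one of the two conditions met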
# Target sequence (P13346 whole entry, looked up): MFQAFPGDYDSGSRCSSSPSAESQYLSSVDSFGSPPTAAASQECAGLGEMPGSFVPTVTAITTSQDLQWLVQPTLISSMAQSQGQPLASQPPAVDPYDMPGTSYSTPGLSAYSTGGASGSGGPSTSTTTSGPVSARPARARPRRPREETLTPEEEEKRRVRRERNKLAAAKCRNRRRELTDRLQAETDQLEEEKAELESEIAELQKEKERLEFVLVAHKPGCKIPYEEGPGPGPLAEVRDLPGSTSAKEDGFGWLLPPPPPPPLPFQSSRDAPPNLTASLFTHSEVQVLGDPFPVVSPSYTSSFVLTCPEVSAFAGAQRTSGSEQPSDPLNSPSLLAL
# PKA-R2B act – activators of human PKA-R2B complex; 340,000 tested, 0.079% active; AID 504700; activation, % at 11.4 µM; PKA-R2B holoenzyme dissociation, Cy5-IP20 fluorescence polarization; R2B truncated from residue 108, S112A mutant; 0% DMSO only, 100% 113 µM cGMP;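 active means activation above a cutoff set at the mean over all compounds plus 3 SD, cut at about 18% in these data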;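 further: higher means more holoenzyme dissociation and a rise in polarization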
# Target sequence (P31323 whole entry, looked up, other chains not shown, the tested form may be a part): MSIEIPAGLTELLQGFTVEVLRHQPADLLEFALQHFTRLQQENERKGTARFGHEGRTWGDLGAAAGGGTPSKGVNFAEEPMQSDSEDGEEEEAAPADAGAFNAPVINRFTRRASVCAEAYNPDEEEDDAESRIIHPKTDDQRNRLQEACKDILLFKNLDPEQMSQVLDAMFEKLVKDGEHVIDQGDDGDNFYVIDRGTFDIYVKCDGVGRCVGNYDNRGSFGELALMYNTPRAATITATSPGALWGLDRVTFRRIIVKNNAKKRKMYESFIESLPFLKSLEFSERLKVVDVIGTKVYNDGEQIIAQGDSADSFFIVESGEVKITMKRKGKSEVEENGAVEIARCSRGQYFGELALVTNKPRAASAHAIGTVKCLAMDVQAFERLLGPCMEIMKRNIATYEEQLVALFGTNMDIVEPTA
# CDK5 inh – inhibitors of human CDK5/p35 kinase. Q00535+Q15078. Recombinant CDK5/p35, ADP-Glo luminescence, 60 min. inhibition, % at 10 µM. 330,000 tested, 0.01% active. AID 488839;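 active means highest replicate inhibition of at least 50% and at least 75% of replicates reaching 50%; inconclusive means only one of the two criteria met; inactive means both criteria failed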;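 further: plate controls were DMSO neutral control for no effect and GW8510 at 10 µM for full effect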
# SR-BI DiI inh – inhibitors of mouse SR-BI mediated HDL lipid uptake. Q61009. inhibition, % at 12.5 µM. ldlA[mSR-BI] CHO cells, DiI-HDL uptake fluorescence, 3 h. AID 488896. 320,000 tested, 0.96% active;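 active means mean replicate inhibition of at least 70% and a set share of replicates each scoring 70 or more; inconclusive means meets just one of the two criteria; inactive means fails both criteria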;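 further: 0% = median of neutral control wells and 100% = median of positive control wells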
# PKA-R1A act – activators of PKA-R1A complex; PKA-R1A dissociation, Cy5-IP20 fluorescence polarization; scaled: DMSO 0%, 113 µM cGMP 100%; 340,000 tested, 0.083% active; activation, % at 11.4 µM; P00514+P68181;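 active means percent activation above the mean of all tested compounds plus 3 SD, cut at about 19% in these data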;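 further: higher means more PKAc released from R1A so a rise in polarization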
# SR-BI DiI-HDL act – SR-BI HDL lipid transfer activation | 320,000 tested, 0.096% active | CHO ldlA[mSR-BI] cells, DiI-HDL uptake fluorescence, 3 h; 100 = double the neutral-control signal | AID 504775 | activation, % at 12.5 µM;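 active means mean replicate activation of at least 60% and every replicate at or above 60%; inconclusive means mean or all-replicate condition met, but not both; inactive means mean below 60% and not all replicates reaching 60%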;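 further: 0% = median plate neutral-control signal and 100% = twice that signal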
#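 Assay system: LDL receptor-deficient CHO ldlA cells overexpressing murine SR-BI / Medium: BSA-supplemented, HEPES-buffered Ham's F12, pH 7.4 / Probe or stimulus: DiI-labelled HDL at 10 µg/mL final / Timing: compound with DiI-HDL co-incubation, 3 h at 37 °C / Technique: bottom-read cell fluorescence after medium removal, ex 550/em 595 nm / Measure: HDL uptake via cellular fluorescence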
# dFosB act-2 – activators of mouse delta FosB homodimer DNA binding; shares compounds with dFosB act-1; purified delta FosB, TAMRA-CDK5 oligo fluorescence polarization; normalised: neutral wells 0, positive control 100; activation, % at 24.9 µM; 2,400 tested, under 10 active; AID 588690;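 active means highest replicate activation at or above 34% and every replicate reaching that threshold; inconclusive means meets only one of the two criteria; inactive means meets neither criterion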;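 further: higher polarization means more probe DNA bound by delta FosB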
# Active calls of the source: *; ? = inconclusive; / = no result given. Most compounds without a hit are left out; they make up all but 2.1% or so of the library.
SMILES,dFosB act-1,PKA-R2B act,CDK5 inh,SR-BI DiI inh,PKA-R1A act,SR-BI DiI-HDL act,dFosB act-2
Oc1ccc(N=Nc2ccccc2)o1,1.4,-8.6,1.5,2.1,-6.2,-2.1,/
COc1ccc(S(=O)(=O)N2C[C@H]3CON(C)[C@H]3C[C@H]2c2ccc(-c3cc4ccccc4o3)cc2)cc1,/,-7.6,/,/,-12.7,/,/
O=C(CSc1nc2ccccc2[nH]1)Nc1ccc(N2CCOCC2)cc1,-5.3,2.2,0.5,22.5,1.7,-22.5,/
O=C(Nc1ccc(N2CCCC2)cc1)c1ccc(Cl)cc1Cl,-0.2,3.8,-1.0,?,-3.5,-76.5,/
CC(=O)Nc1ccc(S(=O)(=O)N2CCN=C2SCc2ccc([N+](=O)[O-])cc2)cc1,-5.0,-18.3,-0.5,-2.2,-5.8,2.2,/
O=C(CCc1ccccc1)NC(=S)Nc1ccccc1[N+](=O)[O-],5.4,11.8,-1.8,12.6,-12.5,/,/
Cn1c2ccccc2c2cnn(CC(=O)Nc3ccccc3Br)c(=O)c21,6.9,-0.9,-0.4,/,-9.5,/,/
CN(C)c1nc(Nc2ccc(F)cc2)nc(Oc2ccc(F)cc2)n1,1.8,-2.1,1.0,32.6,-7.3,-32.6,/
CC(=O)NC(Cc1ccccc1F)C(=O)NC1CCN(C(=O)NCc2ccccc2)CC1 (configuration not stated),3.5,-4.8,-5.2,2.7,2.4,-2.7,/
CCC1CCC(C(=O)NC(C(=O)Nc2ccc3c(c2)OCCO3)C(C)C)CC1 (configuration not stated),24.4*,10.9,0.4,-8.1,-1.3,8.1,8.8
O=C(Nc1ccc(S(=O)(=O)Nc2cnc3ccccc3n2)cc1)c1cccc(OC(F)F)c1,56.9*,-5.0,1.2,/,-1.0,/,1.3
CCOc1ccc(NC(=O)Cn2nnc(-c3ccccc3NC(=O)c3cccs3)n2)cc1,52.1*,-1.0,-1.4,37.9,-2.4,-37.9,5.0
CCc1nn(CC(=O)NCCCN(CC)Cc2ccccc2)c(=O)c2cc3sccc3n12,-3.3,-7.5,-1.5,34.3,-13.0,-34.3,/
O=C(NNC(=O)c1ccc(NC(=O)c2ccccc2)cc1)c1ccccc1,17.6*,/,-0.4,26.8,/,-26.8,1.6
COc1cc2c3nnc(-c4ccc(F)cc4)c-3cn(Cc3cccc(C)c3)c2cc1OC,40.9*,-3.2,1.5,-23.3,-8.7,23.3,-1.5
O=C(COc1ncnc2ccccc12)Nc1cc(S(=O)(=O)N2CCOCC2)ccc1Cl,45.7*,12.8,-1.1,39.0,-6.5,-39.0,2.0
CCOC(=O)C1(CCCc2ccccc2)CCN(S(=O)(=O)N(C)C)CC1,-2.5,-12.7,0.1,9.8,-9.2,-9.8,/
CC(C)C(Cl)=NOC(=O)Nc1ccc(S(N)(=O)=O)cc1,0.2,3.2,2.6,-29.5,12.2,29.5,/
Cc1ccc(-c2nsc(SCC(=O)Nc3ccc4c(c3)OCO4)n2)cc1,24.1*,-0.8,-1.3,-12.7,-11.6,12.7,2.5
CCCn1c(N)c(C(=O)COC(=O)CNC(=O)c2ccccc2OCC)c(=O)[nH]c1=O,-1.4,-1.4,2.1,-5.5,-3.5,5.5,/
COc1ccc(/C(C)=N/NC(=O)CNC(=O)/C=C\c2ccccc2)c(OC)c1,-13.0,11.1,-0.2,14.6,-14.9,-14.6,/
Cc1ccnc(NC(=O)c2cccc(NC(=O)c3ccc(Cl)c(Cl)c3)c2)c1,48.5*,0.9,-0.3,?,8.8,-74.4,-1.6
O=C(Nc1ccc(Cl)cc1)Nc1nnc(CSCc2ccc(Cl)cc2)s1,18.6*,-6.5,-0.2,17.6,-6.7,-17.6,0.2
Clc1cccc(CNc2nc(-c3cccnc3)nc3ccccc23)c1,54.8*,2.5,1.7,/,-7.0,/,1.6
CSCC[C@H](NC(=O)c1ccc(OCC2CCCO2)cc1)c1nc2ccccc2[nH]1 (some centres not stated),-11.6,-5.6,-0.8,-4.5,0.7,4.5,/
SMILES,dFosB act-1,PKA-R2B act,CDK5 inh,SR-BI DiI inh,PKA-R1A act,SR-BI DiI-HDL act,dFosB act-2
Cc1ccccc1OCc1nnc(SCC(=O)Nc2ccc3nc(SCC(=O)Nc4ccccc4)sc3c2)n1C,19.9*,-6.5,0.4,31.9,-0.5,-31.9,1.7
COc1ccc(/C=C/C(=O)NC(=S)Nc2ccccn2)cc1,17.0*,-3.1,-1.6,-29.7,4.0,29.7,-0.3
O=C(NC1CCS(=O)(=O)C1)c1c(NC(=O)C2COc3ccccc3O2)sc2c1CCCC2 (configuration not stated),39.8*,-1.4,-1.3,52.0,-10.1,-52.0,-0.1
N#CC1=C2CCCCC2(O)NC1=O (configuration not stated),/,-1.8,/,/,2.0,/,/
COc1ccc2nc(NC(=O)c3ccoc3C)sc2c1,-2.8,-4.1,1.0,53.7,-4.0,-53.7,/
COc1ccccc1NS(=O)(=O)c1cccc(C(=O)N/N=C/c2c(C)nn(-c3ccccc3)c2N2CCCC2)c1,-13.2,2.7,0.3,?,-5.4,-70.7,/
Cc1nnc2ccc(-c3cccc(NC(=O)c4ccco4)c3)nn12,-5.4,-2.8,0.2,/,-0.6,/,/
O=C(Nc1cccc(-n2cnnn2)c1)c1cc2ccccc2o1,36.9*,11.3,0.4,10.9,-10.3,-10.9,6.4
COc1ccc(-n2c(=S)[nH]c3cc(C(=O)Nc4cccc(C)c4)ccc3c2=O)cc1,14.6,4.8,-0.9,-15.1,-3.9,15.1,/
CCOc1ccc(NC(=O)CCC(=O)NNC(=O)Nc2cccc(Cl)c2)cc1,33.7*,-4.0,0.0,15.2,-3.4,-15.2,0.6
O=C(Cn1c2ccccc2c(=O)c2ccccc21)Nc1ccccc1F,37.5*,4.8,1.4,0.8,5.1,-0.8,-2.4
Cc1cccc(NC(=O)c2cc3c(=O)n4ccccc4nc3s2)c1,16.3*,3.3,-0.2,16.6,-4.8,-16.6,4.0
CCOc1cccc(-c2c(C(=O)N/N=C/c3ccc(Br)cc3)nnn2-c2nonc2N)c1,28.9*,7.6,-0.2,28.8,-3.4,-28.8,4.0
COC(=O)c1c(NC(=O)CN2CCN(c3ncccn3)CC2)sc(C(N)=O)c1C,-11.7,-12.5,-0.9,15.4,1.4,-15.5,/
CCN1/C(=C\C=C2\C(=O)N(c3ccccc3)C(=S)N2C)Sc2ccccc21,27.8*,-4.6,-0.6,?,-2.3,-77.3,4.9
CC(C)c1ccc(NC(=O)Cn2nnc(C(=O)NCc3ccc4c(c3)OCO4)c2N)cc1,30.9*,6.3,-1.3,3.8,4.9,-3.8,-2.9
CCCCNS(=O)(=O)c1ccc(NC(=O)C2c3ccccc3Oc3ccccc32)cc1,44.0*,14.2,0.9,-21.4,-8.3,21.4,-4.4
O=C(N/N=C/c1ccc2c(c1)OCO2)c1ccc2c(c1)OCCO2,5.1,0.1,-4.0,2.1,-4.7,-2.1,/
